Reference: ChEMBL document CHEMBL1151475, “Thiopurine drugs azathioprine and 6-mercaptopurine inhibit Mycobacterium paratuberculosis growth in vitro” (2008)

Key:
Format in all cases: functional
[1] = system: Mycobacterium avium subsp. paratuberculosis; test: Antituberculosis activity against Mycobacterium paratuberculosis B238 isolated from bovine assessed as minimum drug level required for inhibition by MGIT 960 susceptibility test
Method in brief: (§1)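 10^5 to 10^6 CFU from single-cell suspensions inoculated in duplicate into MGIT ParaTB medium with supplement and egg yolk. Drugs were at final 0.5–64.0 μg/ml, with 128.0 μg/ml added for some strains. Tubes were incubated at 37°C in MGIT 960. Inhibition is the lowest concentration giving a time to detection longer than a drug-free 1:100 inoculum control. Killing is no positive signal through 56 days.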

[2] = system: Mycobacterium avium subsp. paratuberculosis; test: Antituberculosis activity against Mycobacterium paratuberculosis B213 isolated from bovine assessed as minimum drug level required for inhibition by MGIT 960 susceptibility test; method in brief: as §1
[3] = system: Mycobacterium avium subsp. paratuberculosis; test: Antituberculosis activity against Mycobacterium paratuberculosis ATCC 19698 isolated from bovine assessed as lowest drug level producing inhibition at 10^6 CFU of inoculum by agar counting method
Method in brief: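 ATCC 19698 at 10^6 CFU was exposed to drug (1.0–64.0 μg/ml) in MGIT ParaTB medium at 37°C. Aliquots taken at 3 and 5 days were centrifuged, resuspended in PBS and declumped with glass beads. Serial dilutions were plated in quadruplicate on 7H10/OADC/mycobactin J and counted after 8 weeks. Inhibition is the lowest concentration giving a 2 log10 (99%) CFU reduction.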

Mycobacterium avium [4] = test: Antituberculosis activity against Mycobacterium avium ATCC 35712 isolated from chicken assessed as minimum drug level required for killing after 56 days by MGIT 960 susceptibility test; method in brief: as §1
Mycobacterium avium [5] = test: Antituberculosis activity against Mycobacterium avium ATCC 35712 isolated from chicken assessed as minimum drug level required for inhibition by MGIT 960 susceptibility test; method in brief: as §1
[6] = system: Mycobacterium avium subsp. paratuberculosis; test: Antituberculosis activity against Mycobacterium paratuberculosis B213 isolated from bovine assessed as minimum drug level required for killing after 56 days by MGIT 960 susceptibility test; method in brief: as §1
[7] = system: Mycobacterium avium subsp. paratuberculosis; test: Antituberculosis activity against Mycobacterium paratuberculosis B238 isolated from bovine assessed as minimum drug level required for killing after 56 days by MGIT 960 susceptibility test; method in brief: as §1
[8] = system: Mycobacterium avium subsp. paratuberculosis; test: Antituberculosis activity against Mycobacterium paratuberculosis JTC303 isolated from bovine assessed as minimum drug level required for inhibition by MGIT 960 susceptibility test; method in brief: as §1
[9] = system: Mycobacterium avium subsp. paratuberculosis; test: Antituberculosis activity against Mycobacterium paratuberculosis B236 isolated from bovine assessed as minimum drug level required for killing after 56 days by MGIT 960 susceptibility test; method in brief: as §1
[10] = system: Mycobacterium avium subsp. paratuberculosis; test: Antituberculosis activity against Mycobacterium paratuberculosis UCF-5 isolated from Crohn's disease patient assessed as minimum drug level required for killing after 56 days by MGIT 960 susceptibility test; method in brief: as §1
[11] = system: Mycobacterium avium subsp. paratuberculosis; test: Antituberculosis activity against Mycobacterium paratuberculosis UCF-7 isolated from Crohn's disease patient assessed as minimum drug level required for killing after 56 days by MGIT 960 susceptibility test; method in brief: as §1
[12] = system: Mycobacterium avium subsp. paratuberculosis; test: Antituberculosis activity against Mycobacterium paratuberculosis B236 isolated from bovine assessed as minimum drug level required for inhibition by MGIT 960 susceptibility test; method in brief: as §1
[13] = system: Mycobacterium avium subsp. paratuberculosis; test: Antituberculosis activity against Mycobacterium paratuberculosis ATCC 19698 isolated from bovine assessed as minimum drug level resulting in no detectable growth at 10^6 CFU of inoculum after 56 days by MGIT 960 susceptibility test
Method in brief: (§2)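 M. paratuberculosis ATCC 19698 at 10^6 CFU per MGIT ParaTB tube in duplicate, drugs at final 1.0–64.0 μg/ml, 37°C in MGIT 960. Inhibition is the lowest concentration whose time to detection exceeds the 1:100 diluted-inoculum solvent control. No detectable growth means the tube never signals positive through 56 days.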

[14] = system: Mycobacterium avium subsp. paratuberculosis; test: Antituberculosis activity against Mycobacterium paratuberculosis UCF-4 isolated from Crohn's disease patient assessed as minimum drug level required for inhibition by MGIT 960 susceptibility test; method in brief: as §1
[15] = system: Mycobacterium avium subsp. paratuberculosis; test: Antituberculosis activity against Mycobacterium paratuberculosis UCF-5 isolated from Crohn's disease patient assessed as minimum drug level required for inhibition by MGIT 960 susceptibility test; method in brief: as §1
[16] = system: Mycobacterium avium subsp. paratuberculosis; test: Antituberculosis activity against Mycobacterium paratuberculosis JTC303 isolated from bovine assessed as minimum drug level required for killing after 56 days by MGIT 960 susceptibility test; method in brief: as §1
[17] = system: Mycobacterium avium subsp. paratuberculosis; test: Antituberculosis activity against Mycobacterium paratuberculosis UCF-4 isolated from Crohn's disease patient assessed as minimum drug level required for killing after 56 days by MGIT 960 susceptibility test; method in brief: as §1
[18] = system: Mycobacterium avium subsp. paratuberculosis; test: Antituberculosis activity against Mycobacterium paratuberculosis ATCC 19698 isolated from bovine assessed as lowest drug level producing inhibition at 10^6 CFU of inoculum by MGIT 960 susceptibility test; method in brief: as §2
[19] = system: Mycobacterium avium subsp. paratuberculosis; test: Antituberculosis activity against Mycobacterium paratuberculosis UCF-7 isolated from Crohn's disease patient assessed as minimum drug level required for inhibition by MGIT 960 susceptibility test; method in brief: as §1

Compound | Activity [1] | Activity [2] | Activity [3] | Activity (Mycobacterium avium [4]) | Activity (Mycobacterium avium [5]) | Activity [6] | Activity [7] | Activity [8] | Activity [9] | Activity [10] | Activity [11] | Activity [12] | Activity [13] | Activity [14] | Activity [15] | Activity [16] | Activity [17] | Activity [18] | Activity [19]
CC[C@H]1OC(=O)[C@H](C)[C@@H](O[C@H]2C[C@@](C)(OC)[C@@H](O)[C@H](C)O2)[C@H](C)[C@@H](O[C@@H]2O[C@H](C)C[C@H](N(C)C)[C@H]2O)[C@](C)(O)C[C@@H](C)CN(C)[C@H](C)[C@@H](O)[C@]1(C)O [AZITHROMYCIN] | >0.5 µg/mL | 1 µg/mL | 4 µg/mL | 16 µg/mL | 1 µg/mL | 2 µg/mL | 1 µg/mL | 1 µg/mL | 4 µg/mL | 2 µg/mL | 1 µg/mL | 0.5 µg/mL | 16 µg/mL | 1 µg/mL | 0.5 µg/mL | 4 µg/mL | 2 µg/mL | 4 µg/mL | 0.5 µg/mL
Nc1ccc(S(=O)(=O)Nc2ccccn2)cc1 [SULFAPYRIDINE] |  |  | >64 µg/mL |  |  |  |  |  |  |  |  |  | >64 µg/mL |  |  |  |  | >64 µg/mL | 
Nc1ccc(O)c(C(=O)O)c1 [MESALAMINE] |  |  | >64 µg/mL |  |  |  |  |  |  |  |  |  | >64 µg/mL |  |  |  |  | >64 µg/mL | 
O=C(O)c1cc(/N=N/c2ccc(S(=O)(=O)Nc3ccccn3)cc2)ccc1O [SULFASALAZINE] |  |  | >64 µg/mL |  |  |  |  |  |  |  |  |  | >64 µg/mL |  |  |  |  | >64 µg/mL | 
